# Screens: PubChem BioAssay, several laboratories
# MDM2 E3 inh: MDM2-luciferase reporter signal enhancers, primary screen, MDM2 E3 ligase inhibitor project, cell-based, luminescence, 1536-well; E3 ubiquitin-protein ligase Mdm2 (Homo sapiens), Q00987; actives 0.11% (n = 210,000); signal enhancement, % at 5 µM; cell-based MDM2 ubiquitination luciferase reporter, 2 h; 0 = plate control, 100 = twice control, blank-subtracted;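 active = signal enhancement of 30% or more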;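 note: luminescence tracks abundance of the self-degrading MDM2-luciferase fusion protein; higher signal means inhibition of MDM2 E3 ligase activity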
#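 Assay system: stable mammalian line carrying autodegrading MDM2–luciferase fusion reporter; Input: 2000 cells in each well; Compound dosing: single-point 5 µM; Schedule: 2 h compound exposure at 37 °C; Signal: SteadyLite luciferase luminescence after 15 min room-temperature reagent incubation; Evaluation: % luminescence enhancement versus blank-corrected plate control mean; Benchmarks: plate controls and plate blanks.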
# UPR XBP1 act: activators of adaptive XBP1 UPR arm, primary screen, cell-based, CHO-XBP1 luciferase reporter, luminescence, uHTS; IRE1-XBP1 UPR activation; percent of tunicamycin response, DMSO as zero; activation, % at 20 µM; actives 0.33% (n = 330,000);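 active = versus positive control, 20 µM dose yields 30% or more activation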;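 note: 100% = tunicamycin at 10 µg/mL and 0% = DMSO only wells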
#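 Test system: CHO-XBP1 luciferase reporter cells | Buffer or medium: Serum-containing F12 medium, 10% FBS | Schedule: 6 h compound exposure at 37 °C, 5% CO2 | Detection: Steady-Glo luciferase glow luminescence, 10 min after reagent addition | Read-out basis: Activation, % of tunicamycin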
# Mdm2-MdmX inh: inhibitors of human Mdm2-MdmX association, primary screen, cell-based, luminescence, split luciferase, SaOS-2, uHTS | Protein Mdm4 (Homo sapiens) + E3 ubiquitin-protein ligase Mdm2 (Homo sapiens), … | SaOS-2 split-luciferase Mdm2/MdmX complementation | inhibition, % at 8 µM | actives 3% (n = 330,000) | AID 485346, 2010;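 active = inhibition of at least 50% at 8 µM in the primary screen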
# Target sequence (O15151 whole entry, looked up): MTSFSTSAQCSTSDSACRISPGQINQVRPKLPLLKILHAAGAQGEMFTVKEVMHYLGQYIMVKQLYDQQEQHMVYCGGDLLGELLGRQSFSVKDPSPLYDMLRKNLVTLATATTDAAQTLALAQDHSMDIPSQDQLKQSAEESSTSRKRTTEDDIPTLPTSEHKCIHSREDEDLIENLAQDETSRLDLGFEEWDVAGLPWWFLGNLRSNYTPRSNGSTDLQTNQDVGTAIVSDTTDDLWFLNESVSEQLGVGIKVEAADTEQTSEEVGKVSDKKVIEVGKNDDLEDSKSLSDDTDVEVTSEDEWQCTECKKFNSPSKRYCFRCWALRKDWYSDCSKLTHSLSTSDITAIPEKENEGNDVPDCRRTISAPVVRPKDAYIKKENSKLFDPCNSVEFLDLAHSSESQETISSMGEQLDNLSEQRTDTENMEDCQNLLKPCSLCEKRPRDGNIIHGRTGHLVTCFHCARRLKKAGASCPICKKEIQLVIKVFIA
# Target sequence (Q00987 whole entry, looked up): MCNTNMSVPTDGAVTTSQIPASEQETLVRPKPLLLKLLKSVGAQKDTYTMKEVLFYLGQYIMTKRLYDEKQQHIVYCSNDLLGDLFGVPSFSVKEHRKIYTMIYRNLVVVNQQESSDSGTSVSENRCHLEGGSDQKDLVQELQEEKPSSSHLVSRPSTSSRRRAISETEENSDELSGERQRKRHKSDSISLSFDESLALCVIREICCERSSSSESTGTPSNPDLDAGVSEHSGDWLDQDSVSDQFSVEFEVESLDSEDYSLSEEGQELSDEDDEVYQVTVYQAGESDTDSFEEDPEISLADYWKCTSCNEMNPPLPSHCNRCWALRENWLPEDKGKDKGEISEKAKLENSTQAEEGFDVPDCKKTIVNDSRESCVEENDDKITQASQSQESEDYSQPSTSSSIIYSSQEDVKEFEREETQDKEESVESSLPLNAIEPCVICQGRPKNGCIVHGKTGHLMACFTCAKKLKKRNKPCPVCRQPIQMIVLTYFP
# CHOP UPR activ: activators of apoptotic CHOP UPR arm, primary screen, cell-based, CHO-CHOP luciferase reporter, luminescence, uHTS; UPR activation; percent of tunicamycin response over DMSO baseline; activation, % at 10 µM; actives 0.34% (n = 330,000); AID 449763, 2010;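 active = at 10 µM dose, activation of 40% or more, normalized to positive control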;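 note: 100% = tunicamycin at 10 µg/mL and 0% = DMSO alone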
#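 assay system = CHO CHOP reporter cells | amount = 500 CHO-CHOP cells per well | buffer or medium = F12 with 10% FBS | incubation = 16-18 h cell attachment, then 6 h compound exposure, 37 °C | detection = luminescence read with Steady-Glo | read-out = percent activation relative to tunicamycin control | controls = tunicamycin high control, DMSO low control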
# Dynein cargo inh: inhibitors of GR-EGFP nuclear translocation, primary screen, dynein cargo transport inhibitor project, imaging, high-content, 3617.4 mouse cells; test concentration mostly 20 µM; stimulated with dexamethasone, 1 µM; active compounds read low; z-score, hits read low; actives 0.47% (n = 220,000); AID 1381, 2008;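 active = plate z-score of nuclear minus cytoplasmic receptor signal below a set negative limit, without overly bright fluorescence or cell loss, cut at about -3.5 in these data, passing the limit was not always enough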;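 note: z-score of nuclear minus cytoplasmic ring GR-EGFP intensity difference per well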
#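 medium = tetracycline-free induction medium containing charcoal-stripped FBS | also added = 1.0 µM final dexamethasone stimulus | schedule = 48 h induction, 1 h compound, 30 min dex at 37 °C | technique = fixed, Hoechst-stained cells imaged at 10x for EGFP | measure = GR-EGFP nuclear translocation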
# B2AR ag: beta2AR agonists driving receptor internalization, primary screen, cell-based, FAP fluorogen, flow cytometry | Beta-2 adrenergic receptor (Homo sapiens), P07550 | Am2.2-beta2AR cells | response, % (concentration not given with the values) | actives 0.43% (n = 340,000) | AID 504454, 2011;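 active = response above a set limit, near 3 SD of response in nonfluorescent compounds, cut at about 42% in these data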
# * hit, by the source's call; . = no result given; ! = a repeat was not active. Compounds with a hit are over-represented: about 3.7% of the library has one in this group of screens.
SMILES,MDM2 E3 inh,UPR XBP1 act,Mdm2-MdmX inh,CHOP UPR activ,Dynein cargo inh,B2AR ag
CC(=O)Oc1oc(-c2ccccc2)nc1/C=N/c1ccccn1,10,2,24,9,-0.36,64*
Cc1c(Cc2ccccc2)c(=O)oc2c(C)c(OCC(=O)NCc3ccccn3)ccc12,.,-1,-16,1,.,45*
O=C(O)c1nn(CCOc2cccc(Br)c2)c(=O)c2ccccc12,.,9,-1,0,.,2
C=CCn1c(SCC(=O)N2CCN(c3ccccc3)CC2)nc2c([nH]c3ccccc32)c1=O,.,73*,48,21,.,5
CCOc1ccc(CCNS(=O)(=O)c2cc3c(cc2C)NC(=O)CO3)cc1OCC,.,-2,-12,2,.,-2
O=C(N=Nc1c(O)n(Cc2ccccc2)c2ccccc12)c1ccc(O)cc1,-3,7,-148,6,0.7,-13
COC(=O)C1=C(O)/C(=C\c2ccc(CNC(=O)C(=O)Nc3ccc(C)c(C)c3)o2)N=C1C,-11,0,22,0,-1.6,70*
NS(=O)(=O)c1ccc(CCNC(=O)c2cnccn2)cc1,.,1,1,1,.,-3
CC1(C)CC1C(=O)Nc1ccc([N+](=O)[O-])cc1Br (stereo unspecified),-9,0,22,0,3.2,1
CCOC(=O)C1=C(O)/C(=C/c2ccc(CNC(=O)C(=O)Nc3ccc(C)cc3)o2)N=C1C,1,-2,23,-3,-0.72,75*
O=C(Nc1ccncc1)Nc1ccncc1,41*,-1,11,1,0.79,2
O=C(O)C1C2OC(C(Br)C2Br)C1C(=O)O (stereo unspecified),.,.,.,.,.,-4
O=C(CCn1c(=S)oc2ccccc21)Nc1cc([N+](=O)[O-])ccc1F,.,-3,26,0,.,8
CCN(CC)c1ccc(/C=C2\C(=O)c3ccc(C(=O)O)cc3C2=O)cc1,79*,.,.,.,-1.3,.
COc1ccc(CN2CSC(=S)N(Cc3ccccc3)C2)cc1,.,7,17,1,.,1
CCOC(=O)/C=C/C(=O)OCC(=O)NCc1ccccc1,-3,0,1,-1,-2.5,44*
Cc1cc(C)c2nc(NCCCNC(=S)NCCCN(C)C)c(C#N)cc2c1,-7,0,22,3,3.4,43*
Cc1cccc(COc2ccc(/C=N/NC(=O)c3nnn(-c4nonc4N)c3CN3CCCCC3)cc2)c1,.,1,-1,4,.,5
Cc1cc(C)c(S(=O)(=O)c2ccccc2)c(OC(=O)c2cc(F)c(F)cc2Cl)n1,35*,-1,14,0,-1.3,1
CCOC(=O)c1c(NC(=O)c2ccccc2)sc2c1CCc1ccccc1-2,-9,-3,-5,1,0.097,-2
CCCNC(=O)c1ccc2nc(-c3ccccc3)c(-c3ccccc3)nc2c1,-2,2,11,4,1.5,-3
O=C(C[C@H]1C[C@H](C(=O)N2CCCCC2)[C@@]2(CCc3ccccc3)c3[nH]c4ccc(Cl)cc4c3CCN2C1=O)NCCCn1ccnc1,.,9,49,9,.,9
CCOC(=O)c1ccc(N2CCOCC2)c(NS(=O)(=O)c2ccc(F)cc2)c1,.,-1,17,0,.,6
Cc1ccc(C)c(NC(=O)C(Sc2nnc(-c3cccs3)o2)c2ccccc2)c1 (stereo unspecified),50*,.,.,.,2.5,5
Cc1c2cc(O)c(=O)cc-2oc2cc(O)c(O)cc12,-8,-1,27,0,-5.3*!,-173
SMILES,MDM2 E3 inh,UPR XBP1 act,Mdm2-MdmX inh,CHOP UPR activ,Dynein cargo inh,B2AR ag
CC(C)C[C@H](NC(=O)c1[nH]cnc1C(=O)N[C@H](C)c1ccccc1)C(=O)OC(C)(C)C,.,2,47,3,0.66,9
C=C1CCN(C(C(=O)OC)C(C)C)S(=O)(=O)c2ccccc21 (stereo unspecified),33*,-2,18,2,0.18,-1
CC1=CC(C)(C)N(S(=O)(=O)c2ccc(F)cc2)c2ccc(C)cc21,-5,29,47,-1,-0.32,5
Cc1ccc(NC(=O)c2nc[nH]c2C(=O)N[C@@H](C)c2ccccc2)cc1,.,-4,34,1,0.14,12
O=C(CSc1nc2c(sc3ccccc32)c(=O)n1CCCN1CCCC1)NCc1ccco1,-13,-2,25,1,0.89,11
Cc1nnc(Sc2cc(NCCCO)c([N+](=O)[O-])c3nonc23)s1,4,.,.,.,1.5,43*
COC(=O)C1=C(O)/C(=C\c2ccc(CNC(=O)C(=O)Nc3ccc(C)cc3)o2)N=C1C,9,-4,18,3,-0.62,56*
CC(=O)Nc1cc(-c2nn(C)c(=O)c3ccccc23)ccc1N1CCCCC1,.,2,-1,-1,-0.99,15
COC(=O)c1cc2ccc(OC)c(OC)c2c(=O)s1,1,-3,-18,0,-0.84,50*
COc1ccc(/C=C2/C(=O)N(c3ccccc3)N=C2C)cc1Br,.,0,1,1,.,76*
Cc1oc(-c2cccc3ccccc23)nc1CN1CCN(c2ncnc3ccccc23)CC1,-7,2,15,0,-0.39,1
O=C(Nc1ccc(F)cc1)c1ccccc1S(=O)(=O)c1ccccc1[N+](=O)[O-],49*,-2,10,-1,2.2,7
O=C(Nc1cccc(-n2cnnn2)c1)c1ccc(OC(F)(F)F)cc1,.,-5,11,4,.,1
CCCCCCC(=O)Cc1cc(OC)c(OC)cc1C=C(C(=O)OCC)C(=O)OCC,.,.,.,.,-4.3*,.
COc1ccc(C(=O)/C=C/c2ccc(OC)c(CN3CCOCC3)c2)cc1,4,-2,27,1,-2.2,-2
